The source made the active and inactive calls. No cut-off for these calls is given here.
How the values were obtained:
[1] = In vitro alpha-1 adrenergic receptor binding affinity was determined on calf frontal cortex membrane preparation; assay type: tissue-based, Bos taurus
Summary of the method: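 Calf frontal cortex membranes (0.5 mg protein/mL) incubated 40 min at 25 °C with 0.5 nM [3H]prazosin in 50 mM phosphate buffer with 10 mM MgCl2. Competitors at 10^-9 to 10^-4 M. Nonspecific binding set with 10 µM phentolamine. Stopped by rapid vacuum filtration through glass fibre filters, then washed three times with ice-cold buffer. Ki reported.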

[2] = In vitro alpha-2 adrenergic receptor binding affinity was determined on calf frontal cortex membrane preparation; assay type: tissue-based, Bos taurus
Rattus norvegicus [3] = assay: Effect at (25 mg/kg, ip) on heart rate in anesthetized spontaneously hypertensive rats; assay type: functional
Summary of the method: (§1)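 Adult male SHR anaesthetised with sodium pentobarbital 50 mg/kg ip, left carotid catheter filled with heparinised saline. BP and HR (HR from pulse pressure) stabilised ≥40 min before a single ip dose, n=6/group. Vehicle 0.5% carboxymethylcellulose in water, 2.5 mL/kg. Recorded over 90 min. Output is the maximal change in MAP (mmHg) and HR (bpm) from pre-dose baseline, also as %. Repeated-measures ANOVA with Dunnett's tests.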

Rattus norvegicus [4] = assay: Effect (25 mg/kg ip) on heart rate in anesthetized spontaneously hypertensive rats; assay type: functional; summary of the method: as §1
Rattus norvegicus [5] = assay: Effect (25 mg/kg ip) on mean arterial blood pressure in anesthetized spontaneously hypertensive rats; assay type: functional; summary of the method: as §1
[6] = molecular target: imidazoline I2 binding site (Oryctolagus cuniculus); assay: In vitro binding affinity determined against imidazoline receptor I-2 using rabbit kidney preparation
Rattus norvegicus [7] = assay: Effect at 25 mg/kg, ip, on mean arterial blood pressure in anesthetized spontaneously hypertensive rats; lethal at 12.5 mg; toxic at 5 mg; inactive at 0.5 mg; assay type: functional, organism-based; set-up: dose 25 mg/kg
Rattus norvegicus [8] = assay: Effect after 10 mg/kg, po, on heart rate in conscious spontaneously hypertensive rats; assay type: functional
Summary of the method: (§2)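 Studied conscious 24 h after surgery. Dosed by oral gavage after ≥40 min stabilisation, n=6/group. Vehicle 0.5% carboxymethylcellulose, 5 mL/kg. MAP and HR recorded over 24 h. Output is the maximal change from baseline (mmHg, bpm, %). Repeated-measures ANOVA with Dunnett's tests.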

Rattus norvegicus [9] = assay: Effect after 100 mg/kg, po, on heart rate in conscious spontaneously hypertensive rats; assay type: functional; summary of the method: as §2
Rattus norvegicus [10] = assay: Effect after 30 mg/kg, po, on heart rate in conscious spontaneously hypertensive rats; assay type: functional; summary of the method: as §2
Rattus norvegicus [11] = assay: Effect after 10 mg/kg, po, on mean arterial blood pressure in conscious spontaneously hypertensive rats; assay type: functional; summary of the method: as §2
Rattus norvegicus [12] = assay: Effect after 100 mg/kg, po, on mean arterial blood pressure in conscious spontaneously hypertensive rats; assay type: functional; summary of the method: as §2
Rattus norvegicus [13] = assay: Effect after 30 mg/kg, po, on mean arterial blood pressure in conscious spontaneously hypertensive rats; assay type: functional; summary of the method: as §2

Structure (SMILES)	Ki [1] [µM]	Ki [2] [µM]	Max delta HR (Rattus norvegicus [3]) [beats min-1]	Variation (Rattus norvegicus [4]) [%]	Max delta MAP (Rattus norvegicus [5]) [mmHg]	Variation (Rattus norvegicus [5]) [%]	also measured
COc1cc(=O)n2c3c(ccc(C)c13)OC(C1=NCCN1)C2 (stereo not drawn)	9.4	6.8	-17	-6	-1	0	–
Cc1cc2c(cc1C)N(C)CC(C1=NCCN1)O2 (stereo not drawn)	5.66	0.026	-100	-33	-8	-5	–
CN1CC(C2=NCCN2)Oc2cc3ccccc3cc21 (stereo not drawn)	> 10	0.402	-37	-11	-17	-9	–
c1cc2c3c(c1)ccn3CC(C1=NCCN1)O2 (stereo not drawn)	> 1	0.36	-45	-14	-24	-14	–
Cc1cccc2c1OC(C1=NCCN1)CN2C (stereo not drawn)	> 1	0.0073	-79	-25	-24	-13	–
CCCN1CC(C2=NCCN2)Oc2ccccc21 (stereo not drawn)	> 10	0.132	-90	-27	-26	-14	Ki [6]: 0.16 µM
Cc1cc(C)c2c(c1)N(C)CC(C1=NCCN1)O2 (stereo not drawn)	> 1	0.0124	–	–	–	–	Max delta MAP (Rattus norvegicus [7]): inactive; Variation (Rattus norvegicus [7]): inactive
CN1CC(C2=NCCN2)Oc2ccc(CO)cc21 (stereo not drawn)	> 10	0.0104	–	–	–	–	–
CCCC1(C2=NCCN2)CN(C)c2ccccc2O1 (stereo not drawn)	> 1	> 1	-56	-17	22	11	–
COC(=O)c1ccc2c(c1)N(C)CC(C1=NCCN1)O2 (stereo not drawn)	> 10	7.5	–	–	–	–	–
CN1CC(C2=NCCN2)Oc2ccc(F)cc21 (stereo in doubt; 4h)	5.91	0.104	-139	-44	-6	-36	Max delta HR (Rattus norvegicus [8]): 25 beats min-1; Variation (Rattus norvegicus [8]): 7%; Max delta HR (Rattus norvegicus [9]): -61 beats min-1; Variation (Rattus norvegicus [9]): -18%; Max delta HR (Rattus norvegicus [10]): -43 beats min-1; Variation (Rattus norvegicus [10]): -12%; Max delta MAP (Rattus norvegicus [11]): -34 mmHg; Variation (Rattus norvegicus [11]): -18%; Max delta MAP (Rattus norvegicus [12]): -81 mmHg; Variation (Rattus norvegicus [12]): -44%; Max delta MAP (Rattus norvegicus [13]): -56 mmHg; Variation (Rattus norvegicus [13]): -29%
CN1CC(C2=NCCN2)Oc2ccc(F)cc21 (stereo in doubt; (+)4h)	2.54	0.0682	-85	-25	-50	-28	–
CN1CC(C2=NCCN2)Oc2ccc(F)cc21 (single isomer, unassigned; (-))	> 1	0.0329	-143	-45	-55	-31	–
c1ccc2c(c1)NCC(C1=NCCN1)O2 (stereo not drawn)	> 10	> 10	-8	-3	-17	-9	–
c1cc2c3c(c1)OC(C1=NCCN1)CN3CCCC2 (stereo not drawn)	4.6	2.15	-65	-22	21	11	–
